Test results published in ChEMBL document CHEMBL1144825, “A different molecular mechanism underlying antimicrobial and hemolytic actions of temporins A and L” (J Med Chem, 2008).

Experiments:
[1] = Toxicity assessed as hemolytic activity in human erythrocytes at 12 uM after 30 mins; assay type: cell-based, Erythrocyte; conditions: read-out: Activity
Outline: (§1)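 Human erythrocyte suspension in 0.9% (w/v) NaCl incubated 30 min at 37 °C with gentle mixing alongside serial 2-fold peptide dilutions (peptide dissolved in 20% ethanol). After centrifugation, supernatant absorbance read at 415 nm. Complete lysis reference obtained by suspending erythrocytes in distilled water.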

Pseudomonas aeruginosa = assay: Antimicrobial activity against Pseudomonas aeruginosa ATCC 15692 after 18 to 20 hrs by microbroth dilution method; assay type: functional
Outline: (§2)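 Microbroth dilution per NCCLS (2001): midlog-phase bacteria at 2 × 10^6 CFU/mL in Mueller-Hinton medium mixed 1:1 with MH broth containing peptide in serial 2-fold dilutions (20% ethanol), range 0.75-24 µM. Incubated 18–20 h at 37 °C; growth read as absorbance at 600 nm. MIC taken as the lowest peptide concentration giving 100% growth inhibition.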

[2] = system: Staphylococcus epidermidis; assay: Antimicrobial activity against Staphylococcus epidermidis ATCC 12228 after 18 to 20 hrs by micro-broth dilution method; assay type: functional; outline: as §2
[3] = Antimicrobial activity against […] faecalis ATCC 29212 after 18 to 20 hrs by microbroth dilution method; assay type: functional; outline: as §2
Priestia megaterium = assay: Antimicrobial activity against Bacillus megaterium Bm11 after 18 to 20 hrs by micro-broth dilution method; assay type: functional; outline: as §2
Staphylococcus capitis = assay: Antimicrobial activity against Staphylococcus capitis after 18 to 20 hrs by micro-broth dilution method; assay type: functional; outline: as §2
Pseudomonas syringae = assay: Antimicrobial activity against Pseudomonas syringae pv tabaci after 18 to 20 hrs by micro-broth dilution method; assay type: functional; outline: as §2
[4] = system: Yersinia pseudotuberculosis; assay: Antimicrobial activity against Yersinia pseudotuberculosis YP3 after 18 to 20 hrs by micro-broth dilution method; assay type: functional
Outline: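 Microbroth dilution per NCCLS (2001). Mid-log bacteria at 2 × 10^6 CFU/mL in Mueller-Hinton broth are mixed 1:1 with MH broth holding serial 2-fold peptide dilutions in 20% ethanol, range 0.75-24 µM. Plates are incubated 18–20 h at 37 °C and growth is read as A600. MIC is the lowest concentration giving 100% growth inhibition.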

Candida albicans = assay: Antimicrobial activity against Candida albicans ATCC 10231 after 18 to 20 hrs by micro-broth dilution method; assay type: functional
Outline: (§3)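 Yeasts tested by NCCLS (2001) microbroth dilution in Winge medium: cells mixed 1:1 with medium containing peptide in serial 2-fold dilutions (20% ethanol), range 0.75-24 µM. Incubated 18–20 h at 30 °C; absorbance read at 600 nm. MIC defined as the peptide concentration giving 100% growth inhibition.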

[5] = Toxicity assessed as hemolytic activity in human erythrocytes at 24 uM after 30 mins; assay type: cell-based, Erythrocyte; conditions: read-out: Activity; outline: as §1
Saccharomyces cerevisiae = assay: Antimicrobial activity against Saccharomyces cerevisiae after 18 to 20 hrs by micro-broth dilution method; assay type: functional; outline: as §3
[6] = Toxicity assessed as hemolytic activity in human erythrocytes at 3 uM after 30 mins; assay type: cell-based, Erythrocyte; conditions: read-out: Activity; outline: as §1
Staphylococcus aureus [7] = assay: Antimicrobial activity against Staphylococcus aureus Cowan 1 after 18 to 20 hrs by micro-broth dilution method; assay type: functional; outline: as §2
Staphylococcus aureus [8] = assay: Antimicrobial activity against Staphylococcus aureus ATCC 25923 after 18 to 20 hrs by micro-broth dilution method; assay type: functional; outline: as §2
Saccharomyces = assay: Antimicrobial activity against Saccharomyces pombe after 18 to 20 hrs by micro-broth dilution method; assay type: functional; outline: as §3
[9] = Toxicity assessed as hemolytic activity in human erythrocytes at 6 uM after 30 mins; assay type: cell-based, Erythrocyte; conditions: read-out: Activity; outline: as §1
Escherichia coli = assay: Antimicrobial activity against Escherichia coli D21 after 18 to 20 hrs by micro-broth dilution method; assay type: functional; outline: as §2
Streptococcus pyogenes = assay: Antimicrobial activity against Streptococcus pyrogenes ATCC 21547 after 18 to 20 hrs by micro-broth dilution method; assay type: functional; outline: as §2

Substance | hemolysis at 0.5 h, 12 µM [1] | MIC (Pseudomonas aeruginosa) | MIC [2] | MIC [3] | MIC (Priestia megaterium) | MIC (Staphylococcus capitis) | MIC (Pseudomonas syringae) | MIC [4] | MIC (Candida albicans) | hemolysis at 0.5 h, 24 µM [5] | MIC (Saccharomyces cerevisiae) | hemolysis at 0.5 h, 3 µM [6] | MIC (Staphylococcus aureus [7]) | MIC (Staphylococcus aureus [8]) | MIC (Saccharomyces) | hemolysis at 0.5 h, 6 µM [9] | MIC (Escherichia coli) | MIC (Streptococcus pyogenes)
H-FLPLIGRVLSGIL-NH2 [TEMPORIN A] | 6% | > 24 µM | 3 µM | 12 µM | 1.5 µM | 1.5 µM | > 24 µM | 12 µM | 12 µM | 28% | 6 µM | 3% | 1.5 µM | 3 µM | 3 µM | 4.5% | > 24 µM | 12 µM
H-FLQLIGRVLSGIL-NH2 [GLN-TA, TEMPORIN A] | 70% | > 24 µM | 1.5 µM | 6 µM | 0.75 µM | 1.5 µM | > 24 µM | 6 µM | 6 µM | 92% | 6 µM | 9% | 1.5 µM | 1.5 µM | 3 µM | 18% | > 24 µM | 6 µM
H-FVPWFSKFLGRIL-NH2 | 42% | 24 µM | 1.5 µM | 6 µM | 1.5 µM | 1.5 µM | 6 µM | 3 µM | 6 µM | 92% | 6 µM | 6% | 1.5 µM | 3 µM | 3 µM | 10% | 12 µM | 6 µM
H-FVQWFSKFLGRIL-NH2 [TEMPORIN L] | 92% | 24 µM | 3 µM | 6 µM | 1.5 µM | 1.5 µM | 6 µM | 3 µM | 12 µM | 94% | 6 µM | 13% | 3 µM | 3 µM | 6 µM | 48% | 12 µM | 6 µM
